# Active and inactive are the calls of the source. No cut-off for these calls is given here.
# Tests used:
# Staphylococcus aureus [1] = assay: Antibacterial activity against Staphylococcus aureus RN4220 ATCC 35556 incubated overnight by microbroth dilution method; type: functional
# How it was run: (§1)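 Bacteria grown in LB medium. CLSI microbroth dilution in 96-well plates, overnight at 37 °C without shaking. MIC99 taken as the lowest concentration giving complete growth inhibition. Three independent determinations, reported as mean ± SD.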
# Pseudomonas aeruginosa [2] = assay: Antibacterial activity against Pseudomonas aeruginosa PAO1 ATCC 47085 incubated overnight by microbroth dilution method; type: functional; how it was run: as §1
# Staphylococcus aureus [3] = assay: Antibacterial activity against methicillin-resistant Staphylococcus aureus clinical isolate 10076B SPA type 2 after 24 hrs by microbroth dilution method; type: functional
# How it was run: (§2)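 MRSA isolates from ICU surfaces, stored at −80 °C and grown in Mueller-Hinton broth. Overnight cultures diluted and added to serially diluted compound at ~10⁵ CFU/mL, broth microdilution. Plates incubated 24 h at 37 °C, growth read as absorbance at 620 nm. MIC99 taken as the lowest concentration giving complete growth inhibition.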
# Staphylococcus aureus [4] = assay: Antibacterial activity against methicillin-resistant Staphylococcus aureus clinical isolate 20467BA SPA type 59 after 24 hrs by microbroth dilution method; type: functional; how it was run: as §2
# Pseudomonas aeruginosa [5] = assay: Antibiofilm activity against Pseudomonas aeruginosa PAO1 ATCC 47085 at 64 ug/ml after 24 hrs by crystal violet staining-based spectrophotometry; type: functional, organism-based
# How it was run: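 PAO1 grown 2 h in LB at 37 °C with shaking, then diluted 1:1000 in 10% LB-PBS to 3 × 10⁵ CFU/mL and mixed with serially diluted compound. Biofilms grown on peg lids 24 h at 37 °C, static. Pegs washed, stained with 0.1% crystal violet for 15 min, dye eluted in 95% ethanol and read at 600 nm. Control was 10% LB-PBS.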
# Staphylococcus aureus [6] = assay: Bactericidal activity against Staphylococcus aureus RN4220 ATCC 35556 in stationary-phase assessed as reduction in bacterial burden at 4 times MIC99 after 2 to 6 hrs by time-kill assay; type: functional, organism-based
# How it was run: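 Overnight cultures washed and resuspended in PBS, then diluted 100-fold into LB (exponential-phase model) or into 1% PBS (stationary-phase model). Test agent added at 4× MIC99. Incubated at 37 °C with shaking at 200 rpm. CFU counted on LB agar at 0, 2, 4 and 6 h.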
# [7] = Hemolytic activity in human RBC after 1 hr; type: ADME, cell-based, Erythrocyte; settings: red blood cells
# How it was run: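 Human red blood cells, stored at 4 °C, added to serially diluted compound and incubated 1 h at 37 °C without shaking. Plates centrifuged and supernatant absorbance read at 540 nm. Triton X-100 as positive control. HC50 is the concentration lysing 50% of cells.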
# [8] = Cytotoxicity against HEK293T/17 cells after 48 hrs by MTS conversion assay; type: cell-based, HEK-293T; settings: human
# How it was run: (§3)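 HEK293T/17 and A549 cells maintained in DMEM with 10% FBS at 37 °C, 5% CO2. Seeded at 10⁴ cells per well; after 24 h, washed with PBS and exposed to serially diluted compound for 48 h. Viability read by MTS conversion. CC50 obtained by nonlinear regression.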
# [9] = Cytotoxicity against human A549 cells after 48 hrs by MTS conversion assay; type: cell-based; how it was run: as §3
# [10] = Selectivity index, ratio of CC50 for HEK293T/17 cells to MIC99 for Staphylococcus aureus RN4220 ATCC 35556; type: toxicity, cell-based; settings: human, read-out: Selectivity Index
# How it was run: (§4)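 CC50: HEK293T/17 or A549 cells seeded at 10⁴ per well in DMEM with 10% FBS at 37 °C, 5% CO2. After 24 h, wells PBS-washed and serially diluted compound applied for 48 h, with viability read by MTS and CC50 taken by nonlinear regression. MIC99 by CLSI broth microdilution, overnight at 37 °C without shaking, from three independent tests. SI = CC50/MIC99.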
# [11] = Selectivity index, ratio of CC50 for HEK293T/17 cells to MIC99 for Pseudomonas aeruginosa PAO1 ATCC 47085; type: toxicity, cell-based; settings: human, read-out: Selectivity Index; how it was run: as §4
# [12] = Selectivity index, ratio of CC50 for HEK293T/17 cells to MIC99 for Escherichia coli ANS1; how it was run: as §4
# [13] = Selectivity index, ratio of CC50 for human A549 cells to MIC99 for Pseudomonas aeruginosa PAO1 ATCC 47085; type: toxicity, cell-based; settings: read-out: Selectivity Index; how it was run: as §4
# [14] = Selectivity index, ratio of CC50 for human A549 cells to MIC99 for Escherichia coli ANS1; how it was run: as §4
# Caenorhabditis elegans [15] = assay: Toxicity in adult L4/juvenile L1 stages of Caenorhabditis elegans N2 assessed as effect on egg development at 64 ug/ml incubated for 96 hrs measured every 12 hrs; type: organism-based; settings: in vivo
# How it was run: (§5)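 C. elegans N2 maintained on NGM agar at 22 °C. Compound mixed into molten NGM agar at 64 μg/mL. L4 adults, L1 juveniles and synchronized eggs transferred onto test plates and kept 96 h at 22 °C. Checked every 12 h for death, development and egg production. Gentamicin and […] as controls.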
# Caenorhabditis elegans [16] = assay: Toxicity in adult L4/juvenile L1 stages of Caenorhabditis elegans N2 assessed as effect on viable eggs production at 64 ug/ml incubated for 96 hrs measured every 12 hrs; type: organism-based; settings: in vivo; how it was run: as §5
# Caenorhabditis elegans [17] = assay: Toxicity in adult L4/juvenile L1 stages of Caenorhabditis elegans N2 assessed as deleterious effect on genotype at 64 ug/ml incubated for 96 hrs measured every 12 hrs; type: organism-based; settings: in vivo
# [18] = Toxicity in adult L4/juvenile L1 stages of Caenorhabditis elegans N2 assessed as survival at 64 ug/ml incubated for 96 hrs measured every 12 hrs; type: organism-based; settings: in vivo
# How it was run: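 C. elegans N2 kept on NGM agar at 22 °C. Compound mixed into molten NGM agar at 64 μg/mL. L4 adults, L1 juveniles and synchronized eggs transferred onto test plates and held at 22 °C for 96 h. Death, development and egg production checked every 12 h.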
# Staphylococcus aureus [19] = assay: Bactericidal activity against Staphylococcus aureus RN4220 ATCC 35556 assessed as reduction in bacterial burden at 4 times MIC99; type: functional
# Pseudomonas aeruginosa [20] = assay: Bactericidal activity against Pseudomonas aeruginosa PAO1 ATCC 47085 assessed as reduction in bacterial burden at 4 times MIC99; type: functional
# Pseudomonas aeruginosa [21] = assay: Potentiation of kanamycin-induced antibacterial activity against Pseudomonas aeruginosa PAO1 ATCC 47085 assessed as kanamycin MIC at 0.5 times MIC99 after 24 hrs by checkerboard assay (reference value: 64 ug/ml); type: functional; settings: PAO1 ATCC 47085, 24 h
# How it was run: (§6)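 Checkerboard assay: compound serially diluted along one axis of a 96-well plate and antibiotic along the other, in LB. Each well inoculated with 2 × 10⁴ CFU and incubated 24 h at 37 °C. ΣFIC = FIC A + FIC B, where each FIC is the combination MIC99 divided by the MIC99 of that drug alone.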
# Staphylococcus aureus [22] = assay: Antibacterial activity against Staphylococcus aureus RN4220 ATCC 35556 at 0.5 times MIC99 after 24 hrs by checkerboard assay in presence of kanamycin; type: functional; how it was run: as §6
# Pseudomonas aeruginosa [23] = assay: Antibacterial activity against Pseudomonas aeruginosa PAO1 ATCC 47085 at 0.5 times MIC99 after 24 hrs by checkerboard assay in presence of kanamycin; type: functional; how it was run: as §6
smiles,measurement,setting,value
Cl.Cl.S=C(NCCCNCCCCCNCCCNC(=S)NCC(c1ccccc1)c1ccccc1)NCC(c1ccccc1)c1ccccc1,MIC99,Staphylococcus aureus [1],2 µg/mL
same,MIC99,Pseudomonas aeruginosa [2],8 µg/mL
same,MIC99,Staphylococcus aureus [3],1 µg/mL
same,MIC99,Staphylococcus aureus [4],1 µg/mL
same,Activity,Pseudomonas aeruginosa [5],Active
same,Activity,Staphylococcus aureus [6],Active
same,HC50 at 1 h,[7],64 µg/mL
same,CC50 at 48 h,[8],32 µg/mL
same,CC50 at 48 h,[9],64 µg/mL
same,selectivity ratio,[10],16
same,selectivity ratio,[11],4
same,Selectivity Index,[12],16
same,selectivity ratio,[13],8
same,Selectivity Index,[14],32
same,Activity,Caenorhabditis elegans [15],Non-toxic
same,Activity,Caenorhabditis elegans [16],Non-toxic
same,Activity,Caenorhabditis elegans [17],Non-toxic
same,"survival at 96 h, 64 ug/ml",[18],100%
same,Activity,Staphylococcus aureus [19],>2 deltalog10CFU/ml
same,Activity,Pseudomonas aeruginosa [20],>2 deltalog10CFU/ml
same,MIC99,Pseudomonas aeruginosa [21],8 µg/mL
same,fractional inhibitory concentration index (FICI),Staphylococcus aureus [22],0.25
same,fractional inhibitory concentration index (FICI),Pseudomonas aeruginosa [23],0.75
